This note sets out measurements from ChEMBL document CHEMBL1156002, “Synthesis, Raman, FT-IR, NMR spectroscopic characterization, antimicrobial activity, cytotoxicity and DNA binding of new mixed aza-oxo-thia macrocyclic compounds” (2009).

Holding throughout (type): functional
Assay [1] relates to Escherichia coli. Description: Antibacterial activity against Escherichia coli ATCC 11230 after 24 hrs by broth micro dilution method.
The subject of assay [2] is Staphylococcus aureus. Description: Antibacterial activity against Staphylococcus aureus ATCC 6538 after 24 hrs by broth micro dilution method.
Assay [3] has as its system Klebsiella pneumoniae. Description: Antibacterial activity against Klebsiella pneumoniae UC57 after 24 hrs by broth micro dilution method.
The subject of assay [4] is Bacillus cereus. Description: Antibacterial activity against Bacillus cereus ATCC 7064 after 24 hrs by broth micro dilution method.
In assay [5] the test system is Micrococcus luteus. As to the kind of experiment: Antibacterial activity against Micrococcus luteus La 2971 after 24 hrs by broth micro dilution method.
Assay [6] has as its system Proteus vulgaris. Description: Antibacterial activity against Proteus vulgaris ATCC 8427 after 24 hrs by broth micro dilution method.
Assay [7] has as its system Mycolicibacterium smegmatis. Description: Antibacterial activity against Mycobacterium smegmatis CCM 2067 after 24 hrs by broth micro dilution method.
Assay [8] relates to Listeria monocytogenes. Description: Antibacterial activity against Listeria monocytogenes ATCC 15313 after 24 hrs by broth micro dilution method.
The subject of assay [9] is Pseudomonas aeruginosa. Description: Antibacterial activity against Pseudomonas aeruginosa ATCC 27853 after 24 hrs by broth micro dilution method.
Assay [10] deals with Escherichia coli. As to the kind of experiment: Antibacterial activity against Escherichia coli ATCC 11230 at 10 IU after 24 hrs by agar disk diffusion assay. A digest of the protocol:
(§1)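 Disk diffusion with sterile 6 mm discs loaded with DMSO solutions of the test agents and placed on inoculated agar. Bacteria were pre-grown in Nutrient Broth at 30 °C for 24 h, and plates were incubated at 35 °C for 24 h. Each plate carried a reference antibiotic disc matched to the organism, and a DMSO-only solvent control was run.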

Assay [11] concerns Staphylococcus aureus. As to the kind of experiment: Antibacterial activity against Staphylococcus aureus ATCC 6538 at 10 IU after 24 hrs by agar disk diffusion assay. A digest of the protocol: as §1
(Agar diffusion results depend on both activity and mobility in agar.)

The subject of assay [12] is Klebsiella pneumoniae. Description: Antibacterial activity against Klebsiella pneumoniae UC57 at 10 IU after 24 hrs by agar disk diffusion assay. In short, it runs like this:
as §1

For assay [13], the system named is Bacillus cereus. Description: Antibacterial activity against Bacillus cereus ATCC 7064 at 10 IU after 24 hrs by agar disk diffusion assay. In short, it runs like this:
as §1

The subject of assay [14] is Micrococcus luteus. Description: Antibacterial activity against Micrococcus luteus La 2971 at 10 IU after 24 hrs by agar disk diffusion assay. A digest of the protocol:
as §1

The test system of assay [15] is Proteus vulgaris. Description: Antibacterial activity against Proteus vulgaris ATCC 8427 at 10 IU after 24 hrs by agar disk diffusion assay. In short, it runs like this:
as §1

The subject of assay [16] is Mycolicibacterium smegmatis. As to the kind of experiment: Antibacterial activity against Mycobacterium smegmatis CCM 2067 at 10 IU after 24 hrs by agar disk diffusion assay. In short, it runs like this: as §1
Assay [17] relates to Listeria monocytogenes. Description: Antibacterial activity against Listeria monocytogenes ATCC 15313 at 10 IU after 24 hrs by agar disk diffusion assay. In short, it runs like this: as §1
Assay [18] concerns Pseudomonas aeruginosa. As to the kind of experiment: Antibacterial activity against Pseudomonas aeruginosa ATCC 27853 at 10 IU after 24 hrs by agar disk diffusion assay. In short, it runs like this:
as §1

Assay [19] has as its system Escherichia coli. Description: Antibacterial activity against Escherichia coli ATCC 11230 at 30 ug after 24 hrs by agar disk diffusion assay. The settings on record: ATCC 11230, 24 h, read-out: IZ. In short, it runs like this: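 Bacteria pre-grown in Nutrient Broth at 30 °C for 24 h. Sterile 6 mm discs loaded with compound solutions freshly made in DMSO were placed on inoculated agar and incubated at 35 °C for 24 h. The medium was supplemented with DMSO as a solvent control, and an appropriate reference antibiotic disc was added to each plate.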

Assay [20] deals with Staphylococcus aureus. Description: Antibacterial activity against Staphylococcus aureus ATCC 6538 at 30 ug after 24 hrs by agar disk diffusion assay. The settings on record: ATCC 6538, 24 h, read-out: IZ. In short, it runs like this:
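Sterile 6 mm paper discs were loaded with ligand solution freshly prepared in DMSO and placed on inoculated agar. The inoculum came from broth cultures: bacteria in Nutrient Broth at 30 °C for 24 h, yeasts in Malt Extract Broth for 48 h. Plates were incubated at 35 °C for 24 h (bacteria) or 25 °C for 72 h (yeasts). A DMSO solvent control and a reference antibiotic disc were included on each plate.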

In assay [21] the test system is Klebsiella pneumoniae. Description: Antibacterial activity against Klebsiella pneumoniae UC57 at 30 ug after 24 hrs by agar disk diffusion assay. Conditions: UC57, 24 h, read-out: IZ. A digest of the protocol: as §1
In assay [22] the test system is Bacillus cereus. As to the kind of experiment: Antibacterial activity against Bacillus cereus ATCC 7064 at 30 ug after 24 hrs by agar disk diffusion assay. Conditions: ATCC 7064, 24 h, read-out: IZ. A digest of the protocol:
as §1

The subject of assay [23] is Micrococcus luteus. Description: Antibacterial activity against Micrococcus luteus La 2971 at 30 ug after 24 hrs by agar disk diffusion assay. Conditions: La 2971, 24 h, read-out: IZ. In short, it runs like this:
as §1

Assay [24] concerns Proteus vulgaris. Description: Antibacterial activity against Proteus vulgaris ATCC 8427 at 30 ug after 24 hrs by agar disk diffusion assay. The settings on record: ATCC 8427, 24 h, read-out: IZ. A digest of the protocol:
as §1

Assay [25] relates to Mycolicibacterium smegmatis. Description: Antibacterial activity against Mycobacterium smegmatis CCM 2067 at 30 ug after 24 hrs by agar disk diffusion assay. The settings on record: CCM 2067, 24 h, read-out: IZ. A digest of the protocol: as §1
In assay [26] the test system is Listeria monocytogenes. As to the kind of experiment: Antibacterial activity against Listeria monocytogenes ATCC 15313 at 30 ug after 24 hrs by agar disk diffusion assay. Conditions: ATCC 15313, 24 h, read-out: IZ. In short, it runs like this:
as §1

For assay [27], the system named is Pseudomonas aeruginosa. As to the kind of experiment: Antibacterial activity against Pseudomonas aeruginosa ATCC 27853 at 30 ug after 24 hrs by agar disk diffusion assay. Conditions: ATCC 27853, 24 h, read-out: IZ. A digest of the protocol:
as §1

GENTAMICIN: the minimum inhibitory concentration (MIC) (commonly the lowest concentration found to suppress growth) in the assay with Escherichia coli [1] worked out at 6.25 µg/mL; against Staphylococcus aureus [2], 25 µg/mL; in the assay with Klebsiella pneumoniae [3] it was 6.25 µg/mL; in the assay with Bacillus cereus [4], 6.25 µg/mL; in the assay on Micrococcus luteus [5], 25 µg/mL; with Proteus vulgaris [6], 6.25 µg/mL. The results for the MIC (in assay [7]; in the assay with Listeria monocytogenes [8]; with Pseudomonas aeruginosa [9]) were 12.5 µg/mL, 12.5 µg/mL and 6.25 µg/mL, respectively.
Consider `CC1(C)S[C@@H]2[C@H](NC(=O)Cc3ccccc3)C(=O)N2[C@H]1C(=O)O` [PENICILLIN G], for which the “inhibition zone (IZ)” value in the assay with Escherichia coli [10] stood at 18 mm; in the assay on Staphylococcus aureus [11], 13 mm; with Klebsiella pneumoniae [12], 18 mm; in the assay with Bacillus cereus [13], 8 mm; with Micrococcus luteus [14] it was 10 mm; in the assay with Proteus vulgaris [15], 14 mm. Besides, the “inhibition zone (IZ)” value was 15 mm in [16], 10 mm with Listeria monocytogenes [17] and 36 mm with Pseudomonas aeruginosa [18].
As to `CN(C)[C@@H]1C(O)=C(C(N)=O)C(=O)[C@@]2(O)C(O)=C3C(=O)c4c(O)cccc4[C@@](C)(O)[C@H]3C[C@@H]12` [TETRACYCLINE], the zone of inhibition at 30 µg/disc came to 28 mm in the assay on Escherichia coli [19]; 26 mm in the assay on Staphylococcus aureus [20]; 30 mm in the assay with Klebsiella pneumoniae [21]; 34 mm in the assay with Bacillus cereus [22]; 26 mm in the assay on Micrococcus luteus [23]; 25 mm with Proteus vulgaris [24]. The figures for the zone of inhibition at 30 µg/disc (in assay [25]; in the assay on Listeria monocytogenes [26]; in the assay with Pseudomonas aeruginosa [27]) were 24 mm, 28 mm and 22 mm, respectively.
Consider `CN[C@H](CC(C)C)C(=O)N[C@H]1C(=O)N[C@@H](CC(N)=O)C(=O)N[C@H]2C(=O)N[C@H]3C(=O)N[C@H](C(=O)N[C@H](C(=O)O)c4cc(O)cc(O)c4-c4cc3ccc4O)[C@H](O)c3ccc(c(Cl)c3)Oc3cc2cc(c3O[C@@H]2O[C@H](CO)[C@@H](O)[C@H](O)[C@H]2O[C@H]2C[C@](C)(N)[C@H](O)[C@H](C)O2)Oc2ccc(cc2Cl)[C@H]1O` [VANCOMYCIN], for which the zone of inhibition at 30 µg/disc turned out to be 22 mm with Escherichia coli [19]; 13 mm in the assay with Staphylococcus aureus [20]; 22 mm in the assay with Klebsiella pneumoniae [21]; 10 mm in the assay with Bacillus cereus [22]; 20 mm in the assay with Micrococcus luteus [23]; 18 mm in the assay on Proteus vulgaris [24]. Further, the zone of inhibition at 30 µg/disc was determined as 20 mm in [25], 26 mm in the assay with Listeria monocytogenes [26] and 34 mm in the assay with Pseudomonas aeruginosa [27].
